Data as given in ChEMBL document CHEMBL1129987, “Structure-based design of nonpeptidic HIV protease inhibitors: the sulfonamide-substituted cyclooctylpyramones” (J Med Chem, 1997).

Assays:
[1] = test system: Human immunodeficiency virus 1; assay: Antiviral activity in HIV-1 infected H9 cells; type: functional; details: Human immunodeficiency virus 1, H9; read-out: ED50 (the source's name)
Method in brief: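 H9 cells infected with HIV-1 IIIB at MOI about 0.005, spun down (200g, 10 min), resuspended at 8 × 10^5 cells/mL in RPMI Complete and mixed with compound; final DMSO 0.1%, triplicate per concentration. After 5 days at 37 °C in 5% CO2, supernatant p24 antigen was measured by ELISA. ED50 is the drug amount that reduces p24 by 50% versus DMSO drug-free controls.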

[2] = molecular target: Human immunodeficiency virus type 1 protease (Human immunodeficiency virus 1, UniProt Q72874); assay: Binding affinity against HIV-1 protease
[3] = Median cell culture toxic dose was evaluated against H9 cell line; type: ADME, cell-based; details: human, H9 cells; read-out: CCTD50
[4] = molecular target: Human immunodeficiency virus type 1 protease (Human immunodeficiency virus 1) (UniProt Q72874); assay: Percentage inhibition against HIV-1 protease at 1.1 uM concentration of drug
[5] = Total plasma clearance value was obtained after intravenous administration of 2.5 mg/kg of drug in male Dawley rats; type: ADME, organism-based; design: dose 2.5 mg/kg, route intravenous; details: Sprague-Dawley, rat
[6] = Maximum concentration was measured after peroral administration of 5.0 mg/kg of drug in male Dawley rats; type: ADME, organism-based; design: dose 5 mg/kg, route oral; details: Sprague-Dawley, rat, in vivo, po
[7] = Maximum time taken by the drug to reach peak concentration after peroral administration of 5.0 mg/kg of drug in male Dawley rats; type: ADME, organism-based; design: dose 5 mg/kg, route oral; details: Sprague-Dawley, rat, in vivo, po
[8] = Oral bioavailability in rat (Sprague-Dawley) (male) (dose 5 mg/kg); type: ADME, organism-based; details: in vivo
[9] = Apparent volume of distribution was obtained after intravenous administration of 2.5 mg/kg of drug in male Dawley rats; type: ADME, organism-based; design: dose 2.5 mg/kg, route intravenous; details: Sprague-Dawley, rat, in vivo, read-out: Vss
[10] = Half-life was measured after intravenous administration of 2.5 mg/kg of drug in male Dawley rats; type: ADME, organism-based; design: dose 2.5 mg/kg, route intravenous; details: Sprague-Dawley, rat, in vivo
[11] = molecular target: Human immunodeficiency virus type 1 protease (Human immunodeficiency virus 1) (UniProt Q72874); assay: Percentage inhibition against HIV-1 protease at 3 uM concentration of drug
[12] = molecular target: Human immunodeficiency virus type 1 protease (Human immunodeficiency virus 1) (UniProt Q72874); assay: Percentage inhibition against HIV-1 protease at 1 uM concentration of drug
[13] = molecular target: Human immunodeficiency virus type 1 protease (Human immunodeficiency virus 1) (UniProt Q72874); assay: Percentage inhibition against HIV-1 protease at 10 uM concentration of drug

| SMILES | EC50 [1] [nM] | Ki [2] [nM] | CC50 [3] [nM] | further results |
| --- | --- | --- | --- | --- |
| CC(C)C(c1cccc(NS(=O)(=O)c2ccc(C#N)cc2)c1)c1c(O)c2c(oc1=O)CCCCCC2 (stereo not given) | > 10000 | 5.9 | > 30000 | – |
| CCCCC(c1cccc(NS(=O)(=O)c2ccc(F)cc2)c1)c1c(O)c2c(oc1=O)CCCCCC2 (stereo not given) | > 10000 | 6.1 | > 30000 | – |
| O=c1c2c(oc(O)c1C(c1cccc(NS(=O)(=O)c3cccc(C(F)(F)F)c3)c1)C1CC1)CCCCCC2 (stereo not given) | 3800 | 3 | > 30000 | – |
| O=c1c2c(oc(O)c1C(c1cccc(NS(=O)(=O)c3ccc(Cl)c(Cl)c3Cl)c1)C1CC1)CCCCCC2 (stereo not given) | 4100 | 8.8 | > 30000 | – |
| N#Cc1cccc(S(=O)(=O)Nc2cccc(C(c3c(O)oc4c(c3=O)CCCCCC4)C3CC3)c2)c1 (stereo not given) | > 3000 | 0.6 | > 30000 | – |
| CCCC(c1cccc(NS(=O)(=O)c2ccc(F)cc2)c1)c1c(O)c2c(oc1=O)CCCCCC2 (stereo not given) | 6300 | 2.1 | > 30000 | – |
| O=c1c2c(oc(O)c1C(c1cccc(N(CC3CC3)S(=O)(=O)c3ccccc3)c1)C1CC1)CCCCCC2 (stereo not given) | – | – | – | inhibition [4]: < 10% |
| O=c1c2c(oc(O)c1C(c1cccc(NS(=O)(=O)c3cccc(Br)c3)c1)C1CC1)CCCCCC2 (stereo not given) | 3000 | 2.6 | > 30000 | – |
| O=c1c2c(oc(O)c1C(c1cccc(N(CCc3ccccc3)S(=O)(=O)c3ccccc3)c1)C1CC1)CCCCCC2 (stereo not given) | – | – | – | inhibition [4]: < 10%; inhibition [11]: < 10% |
| CN(C)c1ccc(S(=O)(=O)Nc2cccc(C(c3c(O)c4c(oc3=O)CCCCCC4)C3CC3)c2)cc1 (stereo not given) | 8700 | 2.8 | > 30000 | – |
| CCC(c1cccc(NS(=O)(=O)c2ccc(C#N)cc2)c1)c1c(O)c2c(oc1=O)CCCCCC2 (stereo not given) | 3300 | 3.1 | > 30000 | – |
| CC(C)C(c1cccc(NS(=O)(=O)c2cn(C)cn2)c1)c1c(O)c2c(oc1=O)CCCCCC2 (stereo not given) | 2500 | 0.5 | > 30000 | – |
| CCCC(c1cccc(NS(=O)(=O)c2ccc(Cl)cc2)c1)c1c(O)c2c(oc1=O)CCCCCC2 (stereo not given) | > 10000 | 4 | > 30000 | – |
| CCCCC(c1cccc(NS(=O)(=O)c2ccc(C#N)cc2)c1)c1c(O)c2c(oc1=O)CCCCCC2 (stereo not given) | 7600 | 2.1 | > 30000 | – |
| CCCC(c1cccc(NS(=O)(=O)c2cccc3cccnc23)c1)c1c(O)c2c(oc1=O)CCCCCC2 (stereo not given) | > 3000 | 2.1 | > 30000 | – |
| O=c1c2c(oc(O)c1C(c1cccc(NS(=O)(=O)c3ccc4ccccc4n3)c1)C1CC1)CCCCCC2 (stereo not given) | 5400 | 0.4 | > 30000 | – |
| O=c1c2c(oc(O)c1C(c1cccc(NS(=O)(=O)c3cccs3)c1)C1CC1)CCCCCC2 (stereo not given) | > 10000 | 6.3 | > 30000 | – |
| COc1ccc(S(=O)(=O)Nc2cccc(C(c3c(O)c4c(oc3=O)CCCCCC4)C3CC3)c2)cc1OC (stereo not given) | 4100 | 6.8 | > 30000 | – |
| O=c1c2c(oc(O)c1C(c1cccc(N(S(=O)(=O)c3ccccc3)S(=O)(=O)c3ccccc3)c1)C1CC1)CCCCCC2 (stereo not given) | – | – | – | inhibition [12]: 10% |

| SMILES | EC50 [1] [nM] | Ki [2] [nM] | CC50 [3] [nM] | further results |
| --- | --- | --- | --- | --- |
| CC(C)CC(c1cccc(NS(=O)(=O)c2ccc(F)cc2)c1)c1c(O)c2c(oc1=O)CCCCCC2 (stereo not given) | > 10000 | 2.8 | > 30000 | – |
| Nc1cccc(S(=O)(=O)Nc2cccc(C(c3c(O)c4c(oc3=O)CCCCCC4)C3CC3)c2)c1 (stereo not given) | 6300 | 2.3 | > 30000 | – |
| CC(C)(C)c1ccc(S(=O)(=O)Nc2cccc(C(c3c(O)c4c(oc3=O)CCCCCC4)C3CC3)c2)cc1 (stereo not given) | > 10000 | 32 | > 30000 | – |
| CC(C)CC(c1cccc(NS(=O)(=O)c2cccc3cccnc23)c1)c1c(O)c2c(oc1=O)CCCCCC2 (stereo not given) | > 10000 | 3.3 | > 30000 | – |
| CCCC(c1cccc(NS(=O)(=O)c2cn(C)cn2)c1)c1c(O)c2c(oc1=O)CCCCCC2 (stereo not given) | 2500 | 0.1 | > 30000 | – |
| CCCC(c1cccc(NS(=O)(=O)c2ccc(C#N)cc2)c1)c1c(O)c2c(oc1=O)CCCCCC2 (stereo not given) | 3900 | 1.4 | > 30000 | – |
| CCC(c1cccc(NS(=O)(=O)c2ccc(Cl)cc2)c1)c1c(O)c2c(oc1=O)CCCCCC2 (stereo not given) | 4700 | 3.5 | > 30000 | – |
| O=C(O)c1ccc(S(=O)(=O)Nc2cccc(C(c3c(O)c4c(oc3=O)CCCCCC4)C3CC3)c2)cc1 (stereo not given) | > 10000 | 11 | > 30000 | – |
| O=c1c2c(oc(O)c1C(c1cccc(NS(=O)(=O)c3cccc4ccccc34)c1)C1CC1)CCCCCC2 (stereo not given) | 3600 | 5.5 | > 30000 | – |
| CC(C)CC(c1cccc(NS(=O)(=O)c2ccc(C#N)cc2)c1)c1c(O)c2c(oc1=O)CCCCCC2 (stereo not given) | 6100 | 1.5 | > 30000 | – |
| CC(C)C(c1cccc(NS(=O)(=O)c2ccc(F)cc2)c1)c1c(O)c2c(oc1=O)CCCCCC2 (stereo not given) | > 10000 | 11 | > 30000 | – |
| Cc1cccc(S(=O)(=O)Nc2cccc(C(c3c(O)c4c(oc3=O)CCCCCC4)C3CC3)c2)c1 (stereo not given) | 4000 | 5.3 | > 30000 | – |
| O=c1c2c(oc(O)c1C(c1cccc(NS(=O)(=O)c3cnccn3)c1)C1CC1)CCCCCC2 (stereo not given) | 2000 | 0.2 | > 30000 | – |
| CC(C)N(c1cccc(C(c2c(O)c3c(oc2=O)CCCCCC3)C2CC2)c1)S(=O)(=O)c1ccccc1 (stereo not given) | – | – | – | inhibition [4]: < 10% |
| Cn1cnc(S(=O)(=O)Nc2cccc([C@@H](c3c(O)c4c(oc3=O)CCCCCC4)C3CC3)c2)c1 | 2100 | 0.045 | > 30000 | clearance [5]: 4.67 mL/min/kg; Cmax [6]: 0.64 µM; Tmax [7]: 0.25 h; bioavailability [8]: 15%; Vd [9]: 0.2 L/kg; half-life [10]: 2.4 h |
| O=c1c2c(oc(O)c1C(c1cccc(NS(=O)(=O)c3cccc(Cl)c3)c1)C1CC1)CCCCCC2 (stereo not given) | 3200 | 2.7 | > 30000 | – |
| COc1ccc(S(=O)(=O)Nc2cccc(C(c3c(O)c4c(oc3=O)CCCCCC4)C3CC3)c2)cc1 (stereo not given) | 4500 | 3.9 | > 30000 | – |
| O=c1c2c(oc(O)c1C(c1cccc(N(Cc3ccccc3)S(=O)(=O)c3ccccc3)c1)C1CC1)CCCCCC2 (stereo not given) | – | – | – | inhibition [4]: < 10%; inhibition [13]: < 10% |

Further lines, with some results ahead:

| EC50 [1] [nM] | Ki [2] [nM] | SMILES | CC50 [3] [nM] | further results |
| --- | --- | --- | --- | --- |
| 1700 | 2.6 | [N-]=[N+]=Nc1ccc(S(=O)(=O)Nc2cccc(C(c3c(O)oc4c(c3=O)CCCCCC4)C3CC3)c2)cc1 (stereo not given) | > 30000 | – |
| > 3000 | 7.6 | O=c1c2c(oc(O)c1C(c1cccc(NS(=O)(=O)c3cccc(Cl)c3Cl)c1)C1CC1)CCCCCC2 (stereo not given) | > 30000 | – |
| 1300 | 0.4 | O=c1c2c(oc(O)c1[C@H](c1cccc(NS(=O)(=O)c3cccc4cccnc34)c1)C1CC1)CCCCCC2 | > 30000 | clearance [5]: 2.83 mL/min/kg; Cmax [6]: 6.2 µM; Tmax [7]: 0.25 h; bioavailability [8]: 34%; Vd [9]: 0.15 L/kg; half-life [10]: 1.8 h |
| 6400 | 6.2 | O=c1c2c(oc(O)c1C(c1cccc(NS(=O)(=O)c3ccc(C(F)(F)F)cc3)c1)C1CC1)CCCCCC2 (stereo not given) | > 30000 | – |
| 4200 | 4.1 | O=c1c2c(oc(O)c1C(c1cccc(NS(=O)(=O)c3ccc(F)cc3F)c1)C1CC1)CCCCCC2 (stereo not given) | > 30000 | – |
| 2000 | 2.5 | O=c1c2c(oc(O)c1C(c1cccc(NS(=O)(=O)c3ccc(Cl)cc3)c1)C1CC1)CCCCCC2 (stereo not given) | > 30000 | – |
| 900 | 1 | N#Cc1ccc(S(=O)(=O)Nc2cccc(C(c3c(O)oc4c(c3=O)CCCCCC4)C3CC3)c2)nc1 (stereo not given) | > 30000 | – |
| 7200 | 0.9 | O=c1c2c(oc(O)c1[C@@H](c1cccc(NS(=O)(=O)c3cccc4cccnc34)c1)C1CC1)CCCCCC2 | > 30000 | – |
| > 10000 | 2.2 | CCCC(c1cccc(NS(=O)(=O)c2cccnc2)c1)c1c(O)c2c(oc1=O)CCCCCC2 (stereo not given) | > 30000 | – |
| 3100 | 2.7 | O=c1c2c(oc(O)c1C(c1cccc(NS(=O)(=O)c3ccc([N+](=O)[O-])cc3)c1)C1CC1)CCCCCC2 (stereo not given) | > 30000 | – |
| 5300 | 3.1 | O=c1c2c(oc(O)c1C(c1cccc(NS(=O)(=O)c3ccc(I)cc3)c1)C1CC1)CCCCCC2 (stereo not given) | > 30000 | – |
| 1700 | 0.8 | O=c1c2c(oc(O)c1C(c1cccc(NS(=O)(=O)c3ncccn3)c1)C1CC1)CCCCCC2 (stereo not given) | > 30000 | – |
| 3400 | 4.1 | O=c1c2c(oc(O)c1C(c1cccc(NS(=O)(=O)c3ccc4ccccc4c3)c1)C1CC1)CCCCCC2 (stereo not given) | > 30000 | – |
| > 10000 | 7.4 | N#Cc1ccccc1S(=O)(=O)Nc1cccc(C(c2c(O)oc3c(c2=O)CCCCCC3)C2CC2)c1 (stereo not given) | > 30000 | – |
| 3400 | 4 | O=c1c2c(oc(O)c1C(c1cccc(NS(=O)(=O)c3ccc(OC(F)(F)F)cc3)c1)C1CC1)CCCCCC2 (stereo not given) | > 30000 | – |
